Screens as filed in PubChem.
HNF4A DNA FP: change in binding of human HNF4 alpha to DNA; HNF4a-FITC DNA binding, fluorescence polarization, 1 h; activity change, % at 10 µM; P41235; AID 1224865; 360,000 tested, 0.3% active; in the data active = activity change above about 30%, passing the limit was not always enough
Target sequence (P41235 whole entry, looked up): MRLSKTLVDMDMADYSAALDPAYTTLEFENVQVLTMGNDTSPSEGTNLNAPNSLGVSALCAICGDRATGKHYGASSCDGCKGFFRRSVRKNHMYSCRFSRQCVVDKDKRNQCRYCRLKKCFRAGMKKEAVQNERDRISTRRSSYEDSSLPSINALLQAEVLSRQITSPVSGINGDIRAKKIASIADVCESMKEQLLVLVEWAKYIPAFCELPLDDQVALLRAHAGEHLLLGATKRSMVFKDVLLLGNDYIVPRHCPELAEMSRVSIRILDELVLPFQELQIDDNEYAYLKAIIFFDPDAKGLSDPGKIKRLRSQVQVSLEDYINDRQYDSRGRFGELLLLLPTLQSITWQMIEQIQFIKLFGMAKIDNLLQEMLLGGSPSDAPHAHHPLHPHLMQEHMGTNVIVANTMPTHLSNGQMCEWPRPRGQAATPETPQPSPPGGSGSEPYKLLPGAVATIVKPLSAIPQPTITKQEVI
IDE inh: inhibitors of human insulin-degrading enzyme in cells | P14735 | HEK cells, FAbetaB cleavage, fluorescence polarization | inhibition, % at 5.59 µM | 320,000 tested, 0.41% active | AID 434962;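 active = percent inhibition above the average of all tested compounds plus 3 SD, set per screening campaign, cut at about 16% in these data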;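 note: IDE supplied by intact live HEK cells; FP after avidin binding of uncleaved biotin substrate so inhibition keeps polarization high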
IDE cell activ: activators of human insulin-degrading enzyme in cells | HEK cells, FAbeta-B cleavage, fluorescence polarization; 0% vehicle, 100% cell-free pure enzyme wells | activation, % at 5.96 µM | 340,000 tested, 0.073% active | AID 493087;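 active = activation above the mean of all tested compounds plus 3 SD, set per screening campaign, cut at about 17% in these data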
TPT1 inh: C. albicans TPT1 enzyme inhibition | 300,000 tested, 0.81% active | AID 1962 | recombinant caTPT1, FP RNA substrate dephosphorylation | inhibition, % at 5 µM;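 active = inhibition above the mean of all tested compounds plus 3 SD, set per screening campaign, cut at about 24% in these data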
CSN deneddyl inh: blocks human CSN-mediated cullin deneddylation | 360,000 tested, 0.38% active | Q92905 | Purified CSN, SCF-Nedd8-OG deneddylation, fluorescence polarization | AID 651999 | inhibition, % at 12.5 µM;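 active = pattern-corrected inhibition above about 35%, with an unprinted fluorescence ratio check between 0.5 and 1.5, limit read from the data, passing the limit was not always enough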
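assay system = purified human Csn5 enzyme expressed in HEK293T cells | amount = 0.24 nM enzyme | buffer or medium = Tris/NaCl/DTT buffer, pH 7.5 | reagent = 10 nM SCFSkp2-Nedd8OG | compound = one concentration, 12.5 µM, 0.25% DMSO | times = 90 min reaction at room temperature | signal = FP | read-out basis = % inhibition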
TPT1 inh confirm: TPT1 (C. albicans) inhibition, confirmation; shares compounds with TPT1 inh; recombinant caTPT1, fluorescence polarization, RNase T1 coupled; inhibition, % at 5 µM; 2,400 tested, 74% active; AID 2149;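 active = inhibition above the primary screen limit, the mean inhibition of all tested compounds plus 3 SD, cut at about 25% in these data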
RNase T1 inh: RNase T1 inhibition in TPT1 counter-screen. shares compounds with TPT1 inh. RNase T1 cleavage, fluorescence polarization, 1536-well. inhibition, % at 5 µM. 2,400 tested, 83% active. AID 2153;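 active = inhibition above the solvent-only control well mean plus 3 SD, limit set per screening run, cut at about 23% in these data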;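 note: inhibitors block cleavage so intact labeled substrate keeps polarization high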
Target sequence (P00651 whole entry, looked up): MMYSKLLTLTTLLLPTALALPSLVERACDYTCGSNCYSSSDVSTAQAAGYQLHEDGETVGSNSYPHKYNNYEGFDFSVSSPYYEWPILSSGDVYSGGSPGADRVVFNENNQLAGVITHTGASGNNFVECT
IDE cell inh cf: cellular human IDE inhibition, confirmation | shares compounds with IDE inh | HEK cells, FAbetaB cleavage, fluorescence polarization | inhibition, % at 5.59 µM | 1,200 tested, 51% active;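 active = mean inhibition across triplicate wells above the cutoff set by the earlier primary insulin-degrading enzyme screen, cut at about 16% in these data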
HEK293 tox: kills HEK cells in IDE inhibitor counter-screen. shares compounds with IDE inh. HEK293 cytotoxicity, ATP luminescence. inhibition, % at 5.59 µM. 1,200 tested, 28% active; in the data active = inhibition above about 22%
IDE FP artifact: fluorescence interference counter-screen for IDE inhibitors | shares compounds with IDE inh | FP counterscreen for fluorescent artifacts, IDE probe project | IC50, µM | 30 tested, under 10 active; call rule not given here
Numbers stand for hits. Only some compounds are listed: those with a hit (about 1.4% of all), similar ones and a draw of the others.

CCCN1C(=O)/C(=C/C=C2\N(CC)c3ccccc3C2(C)C)SC1=S was read as HNF4A DNA FP inactive, IDE inh 16, IDE cell activ inactive, TPT1 inh 178, CSN deneddyl inh inactive, TPT1 inh confirm 138, RNase T1 inh 125, IDE cell inh cf 114 and HEK293 tox inactive.
`CC(C)n1cnc2c(Nc3cccc(Cl)c3)nc(NCCCO)nc21` gave HNF4A DNA FP inactive, IDE inh inactive, IDE cell activ inactive, TPT1 inh inactive and CSN deneddyl inh inactive.
For O=C1/C(=C/c2ccccc2)Nc2ccccc21 the results were HNF4A DNA FP inactive, IDE inh 28, IDE cell activ inactive, TPT1 inh 63, CSN deneddyl inh inactive, TPT1 inh confirm 64, RNase T1 inh 70, IDE cell inh cf 32 and HEK293 tox inactive.
For Cc1ccc(C)c(N2C(=N)S/C(=C\c3ccc(-c4ccccc4C(=O)O)o3)C2=O)c1 the results were HNF4A DNA FP inactive, IDE inh 32, IDE cell activ inactive, TPT1 inh 59, CSN deneddyl inh inactive, TPT1 inh confirm 41, RNase T1 inh 53, IDE cell inh cf 17, HEK293 tox inactive and IDE FP artifact inactive.
CCN(CC)c1ccc(/C=C2\C(=O)c3ccc(C(=O)O)cc3C2=O)cc1 was read as HNF4A DNA FP 84, IDE inh 141, IDE cell activ inactive, TPT1 inh 143, CSN deneddyl inh inactive, TPT1 inh confirm 122, RNase T1 inh 116, IDE cell inh cf 26 and HEK293 tox inactive.
Screening CC(=O)c1ccc(NC(=O)CN2CCN(c3ccccc3)CC2)cc1 returned HNF4A DNA FP inactive, IDE inh inactive, IDE cell activ inactive, TPT1 inh inactive and CSN deneddyl inh inactive.
COC(=O)c1ccc(C2C(C(=O)c3cc4ccccc4o3)=C(O)C(=O)N2c2cc(C)on2)cc1 (stereo not drawn) was read as HNF4A DNA FP inactive, IDE inh inactive, IDE cell activ inactive, TPT1 inh 44, CSN deneddyl inh inactive, TPT1 inh confirm inactive and RNase T1 inh 26.
`O=c1ccc2cccc([N+](=O)[O-])c2[nH]1` gave HNF4A DNA FP inactive and CSN deneddyl inh inactive.
For COc1ccc(-n2c(C)cc(/C=C3\SC(=O)NC3=O)c2C)cc1 the results were HNF4A DNA FP inactive, IDE inh inactive, IDE cell activ inactive, TPT1 inh inactive and CSN deneddyl inh inactive.
`Fc1ccc(Cc2nnc(-c3cccs3)o2)cc1` gave HNF4A DNA FP inactive, IDE inh inactive, IDE cell activ inactive, TPT1 inh inactive and CSN deneddyl inh inactive.
O=C1/C(=C/c2ccc(N3CCCC3)cc2)NC(=S)N1C1CC1 was read as HNF4A DNA FP inactive, IDE inh 90, IDE cell activ inactive, TPT1 inh 162, CSN deneddyl inh inactive, TPT1 inh confirm 169, RNase T1 inh 153, IDE cell inh cf 120 and HEK293 tox 27.
Screening CCOC(=O)C[C@@H]1OC[C@H](CO)N1S(=O)(=O)c1ccc(C)cc1 returned HNF4A DNA FP inactive and CSN deneddyl inh inactive.
For CCc1nc2c(OCc3ccccc3)cccn2c1N(C)C(=O)c1ccc2c(c1)OCO2 the results were HNF4A DNA FP inactive and CSN deneddyl inh inactive.
COCCCN1C(=O)C(CC(=O)NCCN2CCOCC2)CC(C(=O)N(C)C)=C1C (stereo not drawn) was read as HNF4A DNA FP inactive and CSN deneddyl inh inactive.
Screening N#C/C(=C/c1ccncc1)c1nc2ccccc2s1 returned HNF4A DNA FP inactive, IDE inh 44, IDE cell activ inactive, TPT1 inh 30, CSN deneddyl inh inactive, TPT1 inh confirm inactive, RNase T1 inh inactive, IDE cell inh cf inactive and HEK293 tox inactive.
For CCOc1ccc(N2CC(O)=C(c3nc4ccccc4c(=O)[nH]3)C2=N)cc1 the results were HNF4A DNA FP inactive, IDE inh inactive, IDE cell activ inactive, TPT1 inh inactive and CSN deneddyl inh inactive.
`O=C(O)Cc1sc(N/N=C\c2ccncc2)nc1-c1ccccc1` gave HNF4A DNA FP inactive, IDE inh 40, IDE cell activ inactive, TPT1 inh 52, CSN deneddyl inh inactive, TPT1 inh confirm 43, RNase T1 inh 51, IDE cell inh cf 32 and HEK293 tox inactive.
O=C(CN1C(=O)S/C(=C\c2cc(Cl)c(O)c(Cl)c2)C1=O)Nc1ccccc1 was read as HNF4A DNA FP 38, IDE inh 21, IDE cell activ inactive, TPT1 inh 96, CSN deneddyl inh inactive, TPT1 inh confirm 100, RNase T1 inh 108, IDE cell inh cf 23 and HEK293 tox inactive.
`CN(C)c1ccc(/C=C(/C#N)C(=O)NCc2ccccc2)o1` gave HNF4A DNA FP inactive, IDE inh 97, IDE cell activ inactive, TPT1 inh 177, CSN deneddyl inh inactive, TPT1 inh confirm 192, RNase T1 inh 176, IDE cell inh cf 122 and HEK293 tox inactive.
Screening Cc1ccc(Nc2c(-c3ccc(N4CCOCC4)cc3)nc3ncccn23)c(C)c1 returned HNF4A DNA FP inactive, IDE inh inactive, IDE cell activ inactive, TPT1 inh inactive and CSN deneddyl inh inactive.
For O=C(Cc1cccc(NC(=O)C2CCCN(C(=O)C3CCCCC3)C2)c1)Nc1cccc(C(=O)N2CCCC2)c1 (stereo not drawn) the results were HNF4A DNA FP inactive, IDE inh inactive, IDE cell activ inactive and CSN deneddyl inh inactive.
For CN(C)c1ccc(/C=C(\C#N)C(=O)c2ccccc2)cc1 the results were HNF4A DNA FP 77, IDE inh 28, IDE cell activ inactive, TPT1 inh 158, CSN deneddyl inh inactive, TPT1 inh confirm 162, RNase T1 inh 150, IDE cell inh cf 96 and HEK293 tox inactive.
Screening COc1cccc(S(=O)(=O)Nc2ccc(C(O)(C(F)(F)F)C(F)(F)F)cc2)c1 returned HNF4A DNA FP inactive and CSN deneddyl inh inactive.
O=C(COc1cccc(NC(=O)c2cccc([N+](=O)[O-])c2)c1)c1ccc(F)cc1 was read as HNF4A DNA FP inactive, IDE inh inactive, IDE cell activ inactive, TPT1 inh 53, CSN deneddyl inh inactive, TPT1 inh confirm inactive and RNase T1 inh inactive.
